Key:
[1] = biological target: T1, Alpha-1A adrenergic receptor (Bos taurus, UniProt P18130); test: Evaluated for its ability to displace [3H]prazosin from alpha-1-Adrenoceptor of calf cerebral cortex; format: tissue-based
T1 sequence (P18130 whole entry): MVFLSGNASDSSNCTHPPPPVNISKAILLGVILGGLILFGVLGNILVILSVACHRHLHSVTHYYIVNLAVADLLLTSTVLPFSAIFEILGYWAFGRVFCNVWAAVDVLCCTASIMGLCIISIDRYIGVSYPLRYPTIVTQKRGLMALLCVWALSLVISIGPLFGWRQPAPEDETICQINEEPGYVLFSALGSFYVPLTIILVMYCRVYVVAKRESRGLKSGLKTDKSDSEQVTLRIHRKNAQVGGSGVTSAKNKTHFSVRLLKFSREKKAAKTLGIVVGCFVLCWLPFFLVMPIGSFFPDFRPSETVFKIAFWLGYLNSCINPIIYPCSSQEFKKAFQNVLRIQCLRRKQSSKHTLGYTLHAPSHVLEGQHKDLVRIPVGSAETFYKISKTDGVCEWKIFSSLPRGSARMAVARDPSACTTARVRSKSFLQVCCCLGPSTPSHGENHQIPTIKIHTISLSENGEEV

[2] = biological target: T2, Alpha-2A adrenergic receptor (Bos taurus, UniProt Q28838); test: Evaluated for its ability to displace [3H]clonidine from alpha-2 adrenergic receptor of calf cerebral cortex; format: tissue-based
T2 sequence (Q28838 whole entry): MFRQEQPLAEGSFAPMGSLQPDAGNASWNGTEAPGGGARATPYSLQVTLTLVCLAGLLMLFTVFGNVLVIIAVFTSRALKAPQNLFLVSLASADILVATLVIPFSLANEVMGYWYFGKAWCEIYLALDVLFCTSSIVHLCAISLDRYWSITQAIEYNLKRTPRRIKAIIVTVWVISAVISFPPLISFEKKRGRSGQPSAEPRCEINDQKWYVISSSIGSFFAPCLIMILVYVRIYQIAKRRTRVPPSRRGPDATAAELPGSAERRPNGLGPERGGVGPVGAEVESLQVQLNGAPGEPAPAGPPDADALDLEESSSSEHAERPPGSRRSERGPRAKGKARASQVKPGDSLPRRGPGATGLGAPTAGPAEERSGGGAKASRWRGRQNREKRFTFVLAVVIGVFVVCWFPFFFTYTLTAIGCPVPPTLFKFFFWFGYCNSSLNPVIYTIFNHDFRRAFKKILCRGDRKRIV

[3] = biological target: T3, Adrenergic receptor alpha-2 (Rattus norvegicus, UniProt P22086+P19328+P22909); test: Evaluated for its ability to displace [3H]rauwolscine from alpha-2 adrenergic receptor of rat cerebral cortex; format: tissue-based
T3 sequence (P22086 whole entry): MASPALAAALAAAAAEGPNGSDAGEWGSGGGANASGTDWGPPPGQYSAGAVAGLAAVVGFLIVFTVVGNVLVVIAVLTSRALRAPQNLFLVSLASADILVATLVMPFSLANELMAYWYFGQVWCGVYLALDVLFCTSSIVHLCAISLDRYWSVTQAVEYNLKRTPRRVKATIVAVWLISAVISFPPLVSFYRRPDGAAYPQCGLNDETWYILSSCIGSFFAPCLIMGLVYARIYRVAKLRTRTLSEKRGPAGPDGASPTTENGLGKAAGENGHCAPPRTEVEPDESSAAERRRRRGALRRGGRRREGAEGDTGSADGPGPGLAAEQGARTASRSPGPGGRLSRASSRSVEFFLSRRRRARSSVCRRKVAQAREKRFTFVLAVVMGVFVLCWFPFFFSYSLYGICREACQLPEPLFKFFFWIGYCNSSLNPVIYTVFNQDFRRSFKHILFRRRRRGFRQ
T3 sequence (P19328 whole entry): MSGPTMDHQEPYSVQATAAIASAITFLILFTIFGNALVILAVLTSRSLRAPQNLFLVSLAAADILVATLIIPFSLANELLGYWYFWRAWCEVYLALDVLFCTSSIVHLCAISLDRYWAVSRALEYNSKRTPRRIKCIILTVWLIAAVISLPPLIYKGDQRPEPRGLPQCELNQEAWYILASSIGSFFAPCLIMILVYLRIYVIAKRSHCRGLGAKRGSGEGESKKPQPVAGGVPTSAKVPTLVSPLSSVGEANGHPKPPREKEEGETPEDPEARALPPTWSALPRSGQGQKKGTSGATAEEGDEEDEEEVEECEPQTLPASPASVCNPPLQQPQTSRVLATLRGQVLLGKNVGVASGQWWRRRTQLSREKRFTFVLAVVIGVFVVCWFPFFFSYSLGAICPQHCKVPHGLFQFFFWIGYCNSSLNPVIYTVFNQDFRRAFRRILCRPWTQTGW
T3 sequence (P22909 whole entry): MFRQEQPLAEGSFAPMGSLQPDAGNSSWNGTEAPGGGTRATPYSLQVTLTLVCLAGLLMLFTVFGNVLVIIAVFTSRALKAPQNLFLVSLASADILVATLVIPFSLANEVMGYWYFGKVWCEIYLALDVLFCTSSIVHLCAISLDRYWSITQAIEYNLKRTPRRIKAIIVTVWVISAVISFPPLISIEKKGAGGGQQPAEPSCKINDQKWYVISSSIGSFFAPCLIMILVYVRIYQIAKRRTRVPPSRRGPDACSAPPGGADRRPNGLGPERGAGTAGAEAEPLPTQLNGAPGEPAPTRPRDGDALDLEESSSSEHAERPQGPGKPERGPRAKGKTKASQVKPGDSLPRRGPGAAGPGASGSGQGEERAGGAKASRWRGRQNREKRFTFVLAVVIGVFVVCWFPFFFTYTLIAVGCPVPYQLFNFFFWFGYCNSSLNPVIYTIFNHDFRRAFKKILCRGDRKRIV

Rattus norvegicus [4] = test: Tested for reversal of clonidine-induced mydriasis in the rat administered intravenously; format: functional; conditions: iv
Method in brief: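 In rats, clonidine-induced mydriasis from activation of central postsynaptic α2-adrenoceptors is established first. Test agents are then scored for reversing it, as a read-out of blood-brain barrier penetration and central α2 antagonism.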

Rattus norvegicus [5] = species on record: Rattus norvegicus; test: Tested for antagonism of clonidine in the field-stimulated rat vas deferens.; format: functional; conditions: read-out: pA2 (converted)
Method in brief: (§1)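 Isolated, field-stimulated rat vas deferens. Clonidine probes presynaptic α2-adrenoceptors and methoxamine probes postsynaptic α1-adrenoceptors. pA2 and slope come from Schild plots using at least three antagonist concentrations and four tissues per concentration. Values are means ± SD.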

Rattus norvegicus [6] = species on record: Rattus norvegicus; test: Tested for antagonism of methoxamine in the field-stimulated rat vas deferens.; format: functional; conditions: read-out: pA2 (converted); method in brief: as §1

Compound	Ki [1]	Ki [2]	Ki [3]	ED50 (Rattus norvegicus [4])	Kb (Rattus norvegicus [5])	Kb (Rattus norvegicus [6])
CN([C@@H]1CCN2CCc3c(oc4ccccc34)[C@@H]2C1)S(=O)(=O)CCO	110 nM	0.77 nM	1.1 nM	0.0346 mg/kg	0.794 nM	34.7 nM
CN([C@H]1CCN2CCc3c(oc4ccccc34)[C@H]2C1)S(=O)(=O)CCO	8000 nM	100 nM	190 nM	5.41 mg/kg	39.8 nM	2510 nM
COC(=O)[C@@H]1[C@H]2C[C@H]3c4[nH]c5ccccc5c4CCN3C[C@@H]2CC[C@@H]1O [YOHIMBINE]				1.04 mg/kg	22.4 nM	302 nM
CN(C1CCN2CCc3c(oc4ccccc34)C2C1)S(=O)(=O)CCO (stereo unspecified)	210 nM	1.36 nM	1.6 nM	0.0435 mg/kg	1.7 nM	102 nM

— ChEMBL document CHEMBL1122858, “N-(1,3,4,6,7,12b-hexahydro-2H-benzo[b]furo[2,3-a]quinolizin -2-yl)-N- methyl-2-hydroxyethane-sulfonamide: a potent and selective alpha 2-adrenoceptor antagonist” (J Med Chem, 1985)
